# Thrombin inh = inhibitors of human thrombin | alpha-thrombin, Boc-VPR-AMC fluorogenic substrate cleavage | inhibition, % at 5 µM | 220,000 tested, 0.26% active | AID 1046;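 active = inhibition at or above 40%; inactive = inhibition below 40%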;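 note: 0% = enzyme with no compound and 100% = wells without enzyme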
#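 System – human alpha-thrombin protein · Reagent – Boc-VPR-AMC substrate, 15 µM final · Compound – 5 µM single dose in 0.2% DMSO · Schedule – reaction at room temperature · Technique – AMC fluorescence at 355 nm excitation and 460 nm emission · Read-out basis – % inhibition relative to enzyme controls and enzyme-free blanks · Control set – no-compound enzyme wells and no-enzyme blanks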
# FXIIa inh 1536 = factor XIIa (human) inhibition; P00748; purified FXIIa, Boc-QGR-AMC fluorogenic substrate, 2 h; inhibition, % at 5 µM; 220,000 tested, 0.3% active; AID 800; in the data active = inhibition above about 40%;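 note: 0% = enzyme with no compound and 100% = blank without enzyme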
# KLK5 inh = blocks human kallikrein 5 protease activity | Q9Y337 | recombinant hK5, fluorogenic AMC substrate cleavage | inhibition, % at 5 µM | 210,000 tested, 0.59% active | AID 873;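 active = inhibition of 40% or more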;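 note: 0% = enzyme controls without compound and 100% = no-enzyme blanks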
# FXIa inh 1536 = factor XIa (human) inhibition; 220,000 tested, 0.14% active; purified FXIa, Boc-Glu-Ala-Arg-AMC fluorogenic substrate; AID 798; inhibition, % at 5 µM;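 active = inhibition of at least 40%; inactive = inhibition below 40%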;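 note: fluorescence of freed AMC excited at 355 nm; 0% = enzyme without compound and 100% = no enzyme blank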
# PERK inhibitor = human PERK inhibition, primary cell-based screen; 220,000 tested, 0.17% active; inhibition, % at 5.6 µM; CHO PERK-DD fusion, SEAP luminescence translation reporter;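 active = inhibition above the mean inhibition of all tested compounds plus 3 SD, set separately per screening campaign, cut at about 2.9% in these data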;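 note: PERK kinase domain activated by AP20187 dimerizer at 100 nM; 0% = DMSO with dimerizer and 100% = rapamycin at 8.4 µM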
# Furin inhibitor = blocks human furin protease activity; P09958; purified furin, fluorogenic substrate cleavage; inhibition, % at 20 µM or 30 µM; 220,000 tested, 0.061% active; AID 463115; in the data active = inhibition above about 25%
# * marks the source's active call; other numbers are inactive results; nt = not tested or not shown. Sampled rows, rich in hits. Any-hit rate of the full collection: about 1.2%.
SMILES,Thrombin inh,FXIIa inh 1536,KLK5 inh,FXIa inh 1536,PERK inhibitor,Furin inhibitor
CCCCNC(=O)c1ccc2c(c1)N(CC)C(=O)c1ccccc1S2(=O)=O,-0.6,14.4,5.6,12.1,0.0,-18.8
COc1ccc(C2=NN(C(=O)CCCC(=O)O)C(c3cn(-c4ccccc4)nc3-c3ccccc3)C2)cc1 (stereo not given),18.8,40.1*,16.6,24.1,0.5,0.0
Cc1cc(C)c(C)c(S(=O)(=O)ON2C(=O)c3ccccc3C2=O)c1C,18.1,52.7*,11.8,72.3*,1.1,-27.1
O=C(Nc1ccc(SC(F)F)cc1)c1ccccc1F,35.2,23.8,42.7*,39.3,1.8,-3.9
Cc1nnc2c(-c3ccccc3)nc3ccccc3n12,44.6*,12.8,-11.1,2.7,0.9,-12.2
O=C1c2ccccc2C(=O)N1CCCCN1CCN(CCCCN2C(=O)c3ccccc3C2=O)CC1,nt,nt,nt,nt,1.4,25.8*
CCOC(=O)c1cc(-c2ccc(C)cc2)n(CC(=O)NCc2ccco2)c1C,12.2,29.3,54.2*,7.4,0.6,-31.6
CC1(C)CC(=O)C(C=Nc2ccc(O)cc2)=C(O)C1,2.9,18.0,-3.3,7.7,0.2,15.6
Cc1ccccc1CO/N=C/c1[nH]ncc1Br,-1.5,6.4,-0.7,1.2,3.5*,-19.8
CCOc1cc(S(=O)(=O)NCc2ccc(OC)cc2)c(OCC)cc1-n1cnnn1,68.9*,19.8,45.8*,18.1,-1.4,-7.4
CCCCNC(=O)Nc1ccc(C2SCCS2)cc1,20.3,11.0,60.3*,6.1,-0.7,-7.2
Cc1ccc(C)c(NC(=O)C(c2ccccc2)N2CCOCC2)c1 (stereo not given),-4.3,6.5,nt,-0.8,1.6,-18.5
CN1C(=O)/C(=C2\SC(=S)N(C(CCC(=O)O)C(=O)O)C2=O)c2ccccc21 (stereo not given),104.0*,11.0,63.9*,12.9,0.4,1.8
CCCCCCCCCCCCCCCC(=O)OC[C@H](COP(=O)([O-])OCC[N+](C)(C)C)OC(=O)CCCCCCCCCCCCCCC,-1.7,10.0,-6.9,8.5,3.0*,6.8
CN(C)c1ccc(C(=S)N2CCN(c3ccc([N+](=O)[O-])cc3)CC2)cc1,13.1,48.7*,30.7,51.9*,-0.8,0.9
CC1(C(=O)OCC(=O)Nc2ccc3ccccc3c2)CC1(Cl)Cl (stereo not given),-11.9,1.1,nt,-6.0,1.1,-16.7
Cc1c(O)ccc2c3c(c(=O)oc12)CCCC3,-3.9,24.2,-18.1,19.0,3.7*,-16.0
COc1ccc(CCNC(=O)C(=O)NCc2cccs2)cc1OC,-1.9,8.9,nt,0.8,0.1,-19.8
CN1C(=O)/C(=C2\SC(=S)N(CC3CCCO3)C2=O)c2ccccc21 (stereo not given),-3.6,9.7,-35.6,-0.3,0.8,-18.8
O=C(CN(C(=O)c1ccccc1Cl)C1CCCCC1)Nc1ccc(Cl)c([N+](=O)[O-])c1,0.2,69.8*,1.1,4.6,-0.2,-18.9
CN1CC2(Cc3c1ccc1ccccc31)C(=O)OC(C)(C)OC2=O,9.2,24.7,-9.2,1.0,2.5,-4.6
Cc1cc(C)c(S(=O)(=O)CCC(C)C)c(=O)[nH]1,1.8,4.4,13.6,-1.7,1.4,-18.9
O=[N+]([O-])c1ccc(C(=S)N2CCN(c3ccc(F)cc3)CC2)cc1,-0.9,0.2,-7.2,-5.0,0.1,-6.1
O=C(CCC(=O)OCc1ccc(C(=O)Oc2ccc(Cl)cc2)cc1)Nc1ccccc1,12.5,35.4,52.2*,1.2,0.2,-15.0
Cc1sc(NC(=O)CN(C)C2CCCCC2)nc1-c1ccc2c(c1)CCN2S(=O)(=O)c1ccccc1,21.4,14.4,42.6*,5.0,-1.3,-14.3
SMILES,Thrombin inh,FXIIa inh 1536,KLK5 inh,FXIa inh 1536,PERK inhibitor,Furin inhibitor
Cc1cc(Cl)c(S(=O)(=O)NCc2ccccc2)cc1OCC(N)=O,1.1,10.8,-1.4,-0.3,0.9,-13.0
Nc1ccccc1C(=O)N1CCCC1,-0.3,13.2,nt,1.2,3.1*,-22.7
Cn1c(=O)[nH]c(=O)c2c1nc([N+](=O)[O-])n2Cc1ccccc1,0.3,12.6,0.7,4.8,0.7,12.7
CCOc1ccc(C(C)=O)cc1CN1C(=O)NC2(CCCCCCC2)C1=O,-7.1,3.8,-2.6,-2.6,0.7,-18.8
COc1ccc2nc(C)cc(Sc3nc4ccccc4s3)c2c1,-6.8,6.7,-2.3,1.3,-0.6,-4.6
CCOc1ccc(CNc2ccc(S(N)(=O)=O)cc2)cc1,1.3,3.1,-5.1,-0.4,3.3*,-14.4
CC(C)CC(=O)Nc1ccc(-c2nnn(CC(=O)NCc3ccco3)n2)cc1,3.0,5.0,-5.9,-3.5,0.2,-25.6

# Assay outcomes from PubChem BioAssay.
